Laboratory results as given in ChEMBL document CHEMBL1938298, “Synthesis and characterization of [¹²⁵I]2-iodo N-[(S)-{(S)-1-methylpiperidin-2-yl}(phenyl)methyl]3-trifluoromethyl-benzamide as novel imaging probe for glycine transporter 1” (Bioorg Med Chem, 2011).
The source made the active and inactive calls. The calls are words filed in the database; no cut-off is given here.

Tests used:
Liver = experiment: Drug uptake in ddY mouse liver at 11.1 kBq, iv after 5 min by gamma counting; format: ADME, organism-based; conditions: in vivo
Summary of the method: (§1)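 Male ddY mice (6 weeks, 30–35 g) were given about 11.1 kBq of [125I]tracer in 0.1 mL i.v. via the tail vein. At each time point the animals were killed and organs dissected, weighed and gamma-counted. Uptake is expressed as % injected dose per gram of tissue, mean ± SD, n = 5–6.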

[1] = Metabolic stability in ddY mouse brain assessed as compound remaining at 185 kBq after 60 mins by radio-TLC; format: ADME, tissue-based; conditions: read-out: Stability
Stomach = experiment: Drug uptake in ddY mouse stomach at 11.1 kBq, iv after 0.5 min by gamma counting; format: ADME, organism-based; conditions: in vivo; summary of the method: as §1
Pancreas = experiment: Drug uptake in ddY mouse pancreas at 11.1 kBq, iv after 180 min by gamma counting; format: ADME, organism-based; conditions: in vivo, 3 h; summary of the method: as §1
Heart = experiment: Drug uptake in ddY mouse heart at 11.1 kBq, iv after 180 min by gamma counting; format: ADME, organism-based; conditions: in vivo, 3 h
Summary of the method: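 Male ddY mice (6 weeks, 30–35 g) received about 11.1 kBq [125I]tracer in 0.1 mL i.v. via tail vein. Killed at set times, organs dissected and weighed, radioactivity gamma counted. Reported as % injected dose/g tissue, mean ± SD, n = 5–6.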

Mus musculus [2] = experiment: In vivo binding affinity to GlyT1 in ddY mouse brain midbrain at 33.3 kBq, iv after 30 mins in presence of nonradioactive compound 2 mg/kg, iv administered 15 mins prior to compound administration relative to control; format: functional
Mus musculus [3] = experiment: In vivo binding affinity to GlyT1 in ddY mouse brain hippocampus at 33.3 kBq, iv after 60 mins in presence of nonradioactive compound 2 mg/kg, iv administered 15 mins prior to compound administration relative to control; format: functional, organism-based; design: dose 2 mg/kg; conditions: tested as the 125I-labelled form
Summary of the method: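 Male ddY mice (6 W, 30–35 g) were given [125I]5 (ca. 33.3 kBq, 0.1 mL) iv via tail vein. Blocker (2 mg/kg in 30% DMSO/saline) was given iv 15 min before the tracer. Mice were killed 30 or 60 min after injection and the brain regions were dissected and weighed. Gamma counting gave % dose/g, compared with control; n = 5–6.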

Mus musculus [4] = experiment: In vivo binding affinity to GlyT1 in ddY mouse brain striatum at 33.3 kBq, iv after 30 mins in presence of nonradioactive compound 2 mg/kg, iv administered 15 mins prior to compound administration relative to control; format: functional, organism-based; design: dose 2 mg/kg; conditions: tested as the 125I-labelled form
Mus musculus [5] = experiment: In vivo binding affinity to GlyT1 in ddY mouse brain striatum at 33.3 kBq, iv after 60 mins in presence of nonradioactive compound 2 mg/kg, iv administered 15 mins prior to compound administration relative to control; format: functional, organism-based; design: dose 2 mg/kg; conditions: tested as the 125I-labelled form
Mus musculus [6] = experiment: In vivo binding affinity to GlyT1 in ddY mouse brain cerebellum at 33.3 kBq, iv after 30 mins in presence of SSR504734 2 mg/kg, iv administered 15 mins prior to compound administration relative to control; format: functional, organism-based; design: dose 2 mg/kg; conditions: tested as the 125I-labelled form
Summary of the method: (§2)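 Blocking study in male ddY mice (6 weeks, 30–35 g). The blocker (2 mg/kg in 30% DMSO/saline) was injected i.v. 15 min before about 33.3 kBq [125I]tracer i.v.; mice were killed at 30 or 60 min. Brains were divided into cortex, corpus callosum, hippocampus, thalamus, midbrain, medulla and cerebellum, weighed and gamma-counted as % dose/g. Values are mean ± SD, n = 5–6, compared to control by Kruskal–Wallis with Dunn's post-test.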

Mus musculus [7] = experiment: In vivo binding affinity to GlyT1 in ddY mouse brain cerebellum at 33.3 kBq, iv after 60 mins in presence of SSR504734 2 mg/kg, iv administered 15 mins prior to compound administration relative to control; format: functional, organism-based; design: dose 2 mg/kg; conditions: tested as the 125I-labelled form; summary of the method: as §2
[8] = molecular target: T1, Sodium- and chloride-dependent glycine transporter 1 (Rattus norvegicus) (UniProt P28572); experiment: Binding affinity to GlyT1 in rat brain medullary region at 0.03 to 0.04 nM preincubated for 20 mins in binding buffer before compound addition measured after 30 mins by autoradiography in presence of 0.01 mM GlyT1 inhibitor ALX5407 relative to control; format: tissue-based; conditions: tested as the 125I-labelled form
T1 sequence (whole entry): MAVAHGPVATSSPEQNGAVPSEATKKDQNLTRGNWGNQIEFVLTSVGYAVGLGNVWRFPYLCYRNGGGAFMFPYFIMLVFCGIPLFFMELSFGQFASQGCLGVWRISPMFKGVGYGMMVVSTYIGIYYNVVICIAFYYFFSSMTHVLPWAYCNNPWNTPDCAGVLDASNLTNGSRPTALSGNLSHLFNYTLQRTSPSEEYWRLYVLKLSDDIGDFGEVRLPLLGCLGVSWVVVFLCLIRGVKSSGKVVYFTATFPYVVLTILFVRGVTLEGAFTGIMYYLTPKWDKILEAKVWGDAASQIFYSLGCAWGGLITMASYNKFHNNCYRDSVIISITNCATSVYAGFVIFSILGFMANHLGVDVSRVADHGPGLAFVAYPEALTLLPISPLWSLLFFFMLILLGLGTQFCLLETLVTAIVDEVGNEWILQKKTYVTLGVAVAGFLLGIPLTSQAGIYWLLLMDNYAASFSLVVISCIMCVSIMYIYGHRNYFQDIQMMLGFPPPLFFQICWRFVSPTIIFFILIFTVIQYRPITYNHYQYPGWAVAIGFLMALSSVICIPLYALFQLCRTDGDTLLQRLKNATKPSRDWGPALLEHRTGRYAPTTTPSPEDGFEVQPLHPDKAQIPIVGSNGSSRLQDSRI
Summary of the method: (§3)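 Rat brain sagittal sections (20 µm) preincubated 20 min at 25 °C in Tris-HCl buffer pH 7.5 (NaCl, KCl, MgCl2, CaCl2), then 30 min at 25 °C with [125I] tracer (100 kBq, 0.03–0.04 nM) plus competitor (10 µM; glycine 1 or 10 mM). Cold washes, imaging plate 3 days, ROI PSL minus background per mm². % control from ≥triplicate slices, three rats.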

[9] = molecular target: T1, Sodium- and chloride-dependent glycine transporter 1 (Rattus norvegicus); experiment: Binding affinity to GlyT1 in rat brain medullary region at 0.03 to 0.04 nM preincubated for 20 mins in binding buffer before compound addition measured after 30 mins by autoradiography in presence of 1 mM GlyT1 substrate glycine relative to control; format: tissue-based; conditions: tested as the 125I-labelled form; summary of the method: as §3
[10] = molecular target: T1, Sodium- and chloride-dependent glycine transporter 1 (Rattus norvegicus); experiment: Binding affinity to GlyT1 in rat brain cerebellum at 0.03 to 0.04 nM preincubated for 20 mins in binding buffer before compound addition measured after 30 mins by autoradiography in presence of GlyT1 inhibitor N-Me-SSR504734 relative to control; format: tissue-based; conditions: tested as the 125I-labelled form; summary of the method: as §3
[11] = molecular target: T1, Sodium- and chloride-dependent glycine transporter 1 (Rattus norvegicus); experiment: Binding affinity to GlyT1 in rat brain medullary region at 0.03 to 0.04 nM preincubated for 20 mins in binding buffer before compound addition measured after 30 mins by autoradiography relative to control; format: tissue-based; conditions: tested as the 125I-labelled form
Summary of the method: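 Rat brain sagittal sections (20 µm), 20 min preincubation at 25 °C in Tris-HCl pH 7.5 binding buffer, then [125I] tracer (100 kBq, 0.03–0.04 nM) for 30 min at 25 °C. Nonspecific binding taken with 10 µM unlabeled ligand. Imaging-plate read-out as (PSL−BG)/mm². Mean ± SD, n = 4–5 from at least three rats; Mann–Whitney U-test.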

Drug uptake (Liver) | remaining at 1 h [1] | Drug uptake (Stomach) | Drug uptake (Pancreas) | Drug uptake (Heart) | Activity [8] | Activity [9] | Activity [10] | Activity [11] | Compound | Activity (Mus musculus [2]) | Activity (Mus musculus [3]) | Activity (Mus musculus [4]) | Activity (Mus musculus [5]) | Activity (Mus musculus [6]) | Activity (Mus musculus [7])
9.25 % ID/g | 89% | 0.83 % ID/g | 4.84 % ID/g | 1.79 % ID/g | – | – | – | – | CN1CCCC[C@H]1[C@@H](NC(=O)c1cccc(C(F)(F)F)c1[125I])c1ccccc1 | 48% | – | – | – | – | –
– | – | – | – | – | 25.3% | 104% | 28.9% | Active | CN1CCCC[C@H]1[C@@H](NC(=O)c1cccc(C(F)(F)F)c1I)c1ccccc1 | – | Active | Active | Active | inactive | inactive
